The results in this text go back to ChEMBL document CHEMBL1944577, “Synthesis, evaluation and docking studies on 3-alkoxy-4-methanesulfonamido acetophenone derivatives as non ulcerogenic anti-inflammatory agents” (Eur J Med Chem, 2012).

Series [1] deals with Rattus norvegicus. Put plainly: Antiinflammatory activity in po dosed Wistar rat assessed as inhibition of carrageenan-induced paw oedema compound administered 30 mins after carrageenan challenge measured after 5 hrs by plethysmograph analysis. The class given is functional. Summed up: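 Carrageenan paw edema in Wistar rats (150–200 g, either sex, n = 6 per group): 0.1 ml 1% w/v carrageenan injected into the left plantar region. Compounds were suspended in 0.5% w/v CMC and dosed orally 30 min post-challenge at three graded doses. Plethysmographic (mercury displacement) paw volume was read to 5 h. ED50 was derived from the three-dose responses.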

Series [2] concerns Rattus norvegicus. Put plainly: Antiinflammatory activity in Wistar rat assessed as inhibition of carrageenan-induced paw oedema at 100 mg/kg, po dosed 30 mins after carrageenan challenge measured after 5 hrs by plethysmograph analysis relative to control. Format: functional. The procedure, abridged:
(§1)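 Wistar rats (150–200 g, either sex) in groups of six. Carrageenan 1% w/v in saline, 0.1 ml, injected into the plantar left hind paw. Compound was given p.o. 30 min later as a suspension in 0.5% w/v CMC; controls received CMC. Paw volume was read by mercury-displacement plethysmograph at 0–5 h. % reduction = (1 − Vt/Vc)×100 versus control, at 5 h.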

For series [3], the system named is Rattus norvegicus. Put plainly: Ulcerogenicity in Wistar rat assessed as lesion score at 100 mg/kg, po after 6 hrs. The arrangement: dose 100 mg/kg, route oral. The class given is toxicity, organism-based. Conditions: in vivo. Summed up:
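Wistar rats of either sex (150–200 g, n = 6) were dosed orally and killed by cervical dislocation 6 h later. Stomachs were inflated with 2% formalin, fixed 10 min, and opened along the greater curvature. Lesions were examined under a dissecting microscope (10x grid). Longest lesion diameters were summed per animal as the lesion score (mm), then averaged per group.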

Series [4] deals with Rattus norvegicus. Put plainly: Antiinflammatory activity in Wistar rat assessed as inhibition of carrageenan-induced paw oedema at 10 mg/kg, po dosed 30 mins after carrageenan challenge measured after 5 hrs by plethysmograph analysis relative to control. Format: functional. The procedure, abridged: as §1
Series [5] has as its system Rattus norvegicus. Put plainly: Antiinflammatory activity in Wistar rat assessed as inhibition of carrageenan-induced paw oedema at 30 mg/kg, po dosed 30 mins after carrageenan challenge measured after 5 hrs by plethysmograph analysis relative to control. Format: functional. The procedure, abridged:
as §1

In the case of `CCCCOc1cc(C(C)=O)ccc1NS(C)(=O)=O`, the ED50 with Rattus norvegicus [1] came to 2 mg/kg. Moreover, the inhibition in vivo at 100 mg/kg in the series on Rattus norvegicus [2] was 72.7%. Besides, in the series with Rattus norvegicus [3], the UI turned out to be 5 mm.

In the case of `CCCCCOc1cc(C(C)=O)ccc1NS(C)(=O)=O`, the 50% effective dose (ED50) in the series with Rattus norvegicus [1] was 8.18 mg/kg. The inhibition in vivo at 100 mg/kg in the series on Rattus norvegicus [2] was determined as 59.6%. In addition, in the series with Rattus norvegicus [3], the UI was 4 mm.

In the case of `CCCCCCOc1cc(C(C)=O)ccc1NS(C)(=O)=O`, the ED50 in the series with Rattus norvegicus [1] worked out at 2.3 mg/kg. Also, the inhibition in vivo at 100 mg/kg in the series with Rattus norvegicus [2] stood at 76.8%. The UI with Rattus norvegicus [3] is on record as 4 mm.

For the molecule `CC(=O)c1ccc(NS(C)(=O)=O)c(OC2CCCCC2)c1`, in the series on Rattus norvegicus [1], the ED50 came out at 2.23 mg/kg. Also, in the series on Rattus norvegicus [2], the inhibition in vivo at 100 mg/kg is 73.7%. In addition, in the series on Rattus norvegicus [3], the UI is reported as 3 mm.

For `CCCCOc1cc(C(C)=O)ccc1N`, in the series on Rattus norvegicus [2], the inhibition in vivo at 100 mg/kg stood at 13.8%. For the same molecule, the UI in the series with Rattus norvegicus [3] is recorded as 2 mm.

For the molecule `CCCCCOc1cc(C(C)=O)ccc1N`, the inhibition in vivo at 100 mg/kg in the series with Rattus norvegicus [2] turned out to be 9.88%. Also, the UI with Rattus norvegicus [3] was 2 mm.

On to `CCCCCCOc1cc(C(C)=O)ccc1N`, for which the inhibition in vivo at 100 mg/kg with Rattus norvegicus [2] is 14.1%. Further, in the series with Rattus norvegicus [3], the UI was found to be 3 mm.

Turning to `CC(=O)c1ccc(N)c(OC2CCCCC2)c1`, the inhibition in vivo at 100 mg/kg in the series with Rattus norvegicus [2] stood at 19%. The UI in the series on Rattus norvegicus [3] turned out to be 3 mm.

`COc1ccc2c(c1)c(CC(=O)O)c(C)n2C(=O)c1ccc(Cl)cc1` [INDOMETHACIN]: the inhibition in vivo at 10 mg/kg with Rattus norvegicus [4] was 79.7%. Moreover, the ED50 in the series with Rattus norvegicus [1] was 2 mg/kg. In the series with Rattus norvegicus [3], the UI is given as 22.3 mm.

Consider `CS(=O)(=O)c1ccc(C2=C(c3ccccc3)C(=O)OC2)cc1` [ROFECOXIB], for which the 50% effective dose (ED50) with Rattus norvegicus [1] is 2.5 mg/kg. Moreover, the inhibition in vivo at 30 mg/kg in the series on Rattus norvegicus [5] turned out to be 81.8%. Further, the UI in the series with Rattus norvegicus [3] was determined as 3 mm.
